Experiments:
Type in all cases: functional
[1] = system: MDA-MB-435; assay: Growth inhibition of human MDA-MB-435 cells at 10 uM relative to control; settings: values are per cent of control
In short: (§1)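 Single-dose preliminary screen in the NCI human cancer cell line panel, run by the NIH. Percent inhibition of cell line growth was calculated by comparison with untreated samples.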

[2] = cells; settings: Homo sapiens, Cancer cell lines
[3] = cells; settings: Homo sapiens, Cancer cell lines; remark: listed apart in the source
[4] = system: T47D; assay: Growth inhibition of human T47D cells at 10 uM relative to control; settings: values are per cent of control
In short: (§2)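 Single-dose NCI human tumour cell line screen, run by the NIH. Percent inhibition of cell line growth was calculated by comparison with untreated samples.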

[5] = system: SK-OV-3; assay: Growth inhibition of human SKOV3 cells at 10 uM relative to control; settings: values are per cent of control; in short: as §1
[6] = system: SF-539; assay: Growth inhibition of human SF539 cells at 10 uM relative to control; settings: values are per cent of control; in short: as §1
[7] = system: SN12C; assay: Growth inhibition of human SN12C cells at 10 uM relative to control; settings: values are per cent of control; in short: as §1
[8] = system: OVCAR-8; assay: Growth inhibition of human OVCAR8 cells at 10 uM relative to control; settings: values are per cent of control; in short: as §1
[9] = system: HOP-62; assay: Growth inhibition of human HOP62 cells at 10 uM relative to control; settings: values are per cent of control; in short: as §1
[10] = system: NCI-H23; assay: Growth inhibition of human NCI-H23 cells at 10 uM relative to control; settings: values are per cent of control; in short: as §1
[11] = system: SW-620; assay: Growth inhibition of human SW620 cells at 10 uM relative to control; settings: values are per cent of control; in short: as §2
[12] = system: UACC-257; assay: Growth inhibition of human UACC257 cells at 10 uM relative to control; settings: values are per cent of control; in short: as §2
[13] = system: UACC-62; assay: Growth inhibition of human UACC62 cells at 10 uM relative to control; settings: values are per cent of control; in short: as §2
[14] = system: MDA-MB-231; assay: Growth inhibition of human MDA-MB-231 cells at 10 uM relative to control; settings: values are per cent of control; in short: as §1
[15] = cells; settings: Homo sapiens, Cancer cell lines; remark: listed apart in the source
[16] = system: CCRF-CEM; assay: Growth inhibition of human CCRF-CEM cells at 10 uM relative to control; settings: values are per cent of control; in short: as §1
[17] = system: PC-3; assay: Growth inhibition of human PC3 cells at 10 uM relative to control; settings: values are per cent of control; in short: as §1
[18] = system: SK-MEL-2; assay: Growth inhibition of human SK-MEL-2 cells at 10 uM relative to control; settings: values are per cent of control; in short: as §1
[19] = cells; settings: Homo sapiens, Cancer cell lines; remark: listed apart in the source
[20] = system: HCT-116; assay: Growth inhibition of human HCT116 cells at 10 uM relative to control; settings: values are per cent of control; in short: as §1
[21] = system: K562; assay: Growth inhibition of human K562 cells at 10 uM relative to control; settings: values are per cent of control; in short: as §1
[22] = system: HT-29; assay: Growth inhibition of human HT-29 cells at 10 uM relative to control; settings: values are per cent of control; in short: as §1
[23] = system: SNB-75; assay: Growth inhibition of human SNB75 cells at 10 uM relative to control; settings: values are per cent of control; in short: as §2
[24] = Growth inhibition of human RPMI8266 cells at 10 uM relative to control; settings: values are per cent of control; in short: as §1
[25] = system: LOX IMVI; assay: Growth inhibition of human LOXIMVI cells at 10 uM relative to control; settings: values are per cent of control; in short: as §1
[26] = system: HL-60(TB); assay: Growth inhibition of human HL-60(TB) cells at 10 uM relative to control; settings: read-out: INH
In short: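 Single-dose cell line screen run by the NCI (NIH) in its human cancer cell line panel, which includes the leukemia line HL-60(TB). Percent growth inhibition was calculated by comparison with untreated samples.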

[27] = system: BT-549; assay: Growth inhibition of human BT549 cells at 10 uM relative to control; settings: values are per cent of control; in short: as §1
[28] = system: NCI-H226; assay: Growth inhibition of human NCI-H226 cells at 10 uM relative to control; settings: values are per cent of control; in short: as §1
[29] = system: A549; assay: Growth inhibition of human A549 cells at 10 uM relative to control; settings: values are per cent of control; in short: as §1
[30] = system: Malme-3M; assay: Growth inhibition of human MALME-3M cells at 10 uM relative to control; settings: values are per cent of control; in short: as §1
[31] = system: SF-295; assay: Growth inhibition of human SF295 cells at 10 uM relative to control; settings: values are per cent of control; in short: as §1
[32] = system: IGROV-1; assay: Growth inhibition of human IGROV1 cells at 10 uM relative to control; settings: values are per cent of control; in short: as §1
[33] = system: A498; assay: Growth inhibition of human A498 cells at 10 uM relative to control; settings: values are per cent of control; in short: as §1
[34] = system: HOP-92; assay: Growth inhibition of human HOP92 cells at 10 uM relative to control; settings: values are per cent of control; in short: as §1
[35] = cells; settings: Homo sapiens, Cancer cell lines; remark: listed apart in the source
[36] = system: CAKI-1; assay: Growth inhibition of human Caki1 cells at 10 uM relative to control; settings: values are per cent of control; in short: as §1
[37] = system: M14; assay: Growth inhibition of human M14 cells at 10 uM relative to control; settings: values are per cent of control; in short: as §1
[38] = system: SF-268; assay: Growth inhibition of human SF268 cells at 10 uM relative to control; settings: values are per cent of control; in short: as §1
[39] = system: U-251; assay: Growth inhibition of human U251 cells at 10 uM relative to control; settings: values are per cent of control; in short: as §2
[40] = system: UO-31; assay: Growth inhibition of human UO31 cells at 10 uM relative to control; settings: values are per cent of control; in short: as §2
[41] = system: EKVX; assay: Growth inhibition of human EKVX cells at 10 uM relative to control; settings: values are per cent of control; in short: as §1
[42] = system: Leukemia cell; assay: cells; settings: Homo sapiens
[43] = Growth inhibition of human Hs 578T cells at 10 uM relative to control; settings: values are per cent of control; in short: as §1
[44] = system: HCT-15; assay: Growth inhibition of human HCT15 cells at 10 uM relative to control; settings: values are per cent of control; in short: as §1
[45] = system: SNB-19; assay: Growth inhibition of human SNB19 cells at 10 uM relative to control; settings: values are per cent of control; in short: as §1
[46] = system: NCI-H322M; assay: Growth inhibition of human NCI-H322M cells at 10 uM relative to control; settings: values are per cent of control; in short: as §1
[47] = system: NCI/ADR-RES; assay: Growth inhibition of human NCI/ADR-RES cells at 10 uM relative to control; settings: values are per cent of control; in short: as §1
[48] = system: Melanoma cell; assay: cells; settings: Homo sapiens
[49] = system: OVCAR-4; assay: Growth inhibition of human OVCAR4 cells at 10 uM relative to control; settings: values are per cent of control; in short: as §1
[50] = system: SK-MEL-28; assay: Growth inhibition of human SK-MEL-28 cells at 10 uM relative to control; settings: values are per cent of control; in short: as §1
[51] = system: KM12; assay: Growth inhibition of human KM12 cells at 10 uM relative to control; settings: values are per cent of control; in short: as §1
[52] = system: ACHN; assay: Growth inhibition of human ACHN cells at 10 uM relative to control; settings: values are per cent of control; in short: as §1
[53] = system: DU-145; assay: Growth inhibition of human DU145 cells at 10 uM relative to control; settings: values are per cent of control; in short: as §1
[54] = system: MDA-MB-468; assay: Growth inhibition of human MDA-MB-468 cells at 10 uM relative to control; settings: values are per cent of control; in short: as §1
[55] = system: COLO 205; assay: Growth inhibition of human COLO205 cells at 10 uM relative to control; settings: values are per cent of control; in short: as §1
[56] = system: NCI-H460; assay: Growth inhibition of human NCI-H460 cells at 10 uM relative to control; settings: values are per cent of control; in short: as §1
[57] = system: NCI-H522; assay: Growth inhibition of human NCI-H522 cells at 10 uM relative to control; settings: values are per cent of control; in short: as §1
[58] = system: HCC 2998; assay: Growth inhibition of human HCC2998 cells at 10 uM relative to control; settings: values are per cent of control; in short: as §1
[59] = system: TK-10; assay: Growth inhibition of human TK10 cells at 10 uM relative to control; settings: values are per cent of control; in short: as §2
[60] = system: OVCAR-5; assay: Growth inhibition of human OVCAR5 cells at 10 uM relative to control; settings: values are per cent of control; in short: as §1
[61] = system: 786-0; assay: Growth inhibition of human 786-0 cells at 10 uM relative to control; settings: values are per cent of control; in short: as §1
[62] = system: MCF7; assay: Growth inhibition of human MCF7 cells at 10 uM relative to control; settings: values are per cent of control; in short: as §1
[63] = system: MOLT-4; assay: Growth inhibition of human MOLT4 cells at 10 uM relative to control; settings: values are per cent of control; in short: as §1

O=C(/C=C/c1cn(CC(=O)Nc2ccccc2)nn1)NO
growth, % of control at 10 µM [1]: 63.4% | inhibition at 10 µM [2]: 74% | inhibition at 10 µM [3]: 89% | growth, % of control at 10 µM [4]: 56.6% | growth, % of control at 10 µM [5]: 79.5% | growth, % of control at 10 µM [6]: 107% | growth, % of control at 10 µM [7]: 89% | growth, % of control at 10 µM [8]: 51.9% | growth, % of control at 10 µM [9]: 43.1% | growth, % of control at 10 µM [10]: 82.8% | growth, % of control at 10 µM [11]: 91.5% | growth, % of control at 10 µM [12]: 54.4% | growth, % of control at 10 µM [13]: 70.8% | growth, % of control at 10 µM [14]: 104% | growth percent at 10 µM [15]: 71% | growth, % of control at 10 µM [16]: 57.1% | growth, % of control at 10 µM [17]: 79.7% | growth, % of control at 10 µM [18]: 51.1% | inhibition at 10 µM [19]: 68% | growth, % of control at 10 µM [20]: 55.3% | growth, % of control at 10 µM [21]: 86% | growth, % of control at 10 µM [22]: 51.9% | growth, % of control at 10 µM [23]: 88.5% | growth, % of control at 10 µM [24]: 64.2% | growth, % of control at 10 µM [25]: 95.4% | growth, % of control at 10 µM [26]: 153% | growth, % of control at 10 µM [27]: 83.6% | growth, % of control at 10 µM [28]: 94.1% | growth, % of control at 10 µM [29]: 91.2% | growth, % of control at 10 µM [30]: 21.4% | growth, % of control at 10 µM [31]: 81.3% | growth, % of control at 10 µM [32]: 86.4% | growth, % of control at 10 µM [33]: 105% | growth, % of control at 10 µM [34]: 67.8% | growth percent at 10 µM [35]: 90% | growth, % of control at 10 µM [36]: 81.7% | growth, % of control at 10 µM [37]: 60% | growth, % of control at 10 µM [38]: 66.8% | growth, % of control at 10 µM [39]: 86.6% | growth, % of control at 10 µM [40]: 74% | growth, % of control at 10 µM [41]: 70.5% | inhibition at 10 µM [42]: 84% | growth, % of control at 10 µM [43]: 84.2% | growth, % of control at 10 µM [44]: 105% | growth, % of control at 10 µM [45]: 105% | growth, % of control at 10 µM [46]: 41.8% | growth, % of control at 10 µM [47]: 13.4% | inhibition at 10 µM [48]: 69% | growth, % of control at 10 µM [49]: 83.7% | growth, % of control at 10 µM [50]: 93.4% | growth, % of control at 10 µM [51]: 76% | growth, % of control at 10 µM [52]: 113% | growth, % of control at 10 µM [53]: 87.8% | growth, % of control at 10 µM [54]: 64.2% | growth, % of control at 10 µM [55]: 117% | growth, % of control at 10 µM [56]: 86.1% | growth, % of control at 10 µM [57]: 41% | growth, % of control at 10 µM [58]: 83.5% | growth, % of control at 10 µM [59]: 101% | growth, % of control at 10 µM [60]: 79% | growth, % of control at 10 µM [61]: 69.5% | growth, % of control at 10 µM [62]: 95.8% | growth, % of control at 10 µM [63]: 62.2%

— ChEMBL document CHEMBL1140227, “Histone deacetylase inhibitors through click chemistry” (J Med Chem, 2008)
